Measurements from ChEMBL document CHEMBL1125228, “A 3-D model for 5-HT1A-receptor agonists based on stereoselective methyl-substituted and conformationally restricted analogues of 8-hydroxy-2-(dipropylamino)tetralin” (J Med Chem, 1991).
Values joined by “and” are separate entries in the source; they are usually repeats but may differ in a detail not shown here. Equal entries are not always repeated.

Tests used:
[1] = target: T1, 5-hydroxytryptamine receptor 1A (Rattus norvegicus, UniProt P19327); assay: Binding affinity at 5-hydroxytryptamine 1A receptor by the displacement of [3H]8-OH-DPAT in rat brain.; type: tissue-based
T1 sequence (P19327 whole entry): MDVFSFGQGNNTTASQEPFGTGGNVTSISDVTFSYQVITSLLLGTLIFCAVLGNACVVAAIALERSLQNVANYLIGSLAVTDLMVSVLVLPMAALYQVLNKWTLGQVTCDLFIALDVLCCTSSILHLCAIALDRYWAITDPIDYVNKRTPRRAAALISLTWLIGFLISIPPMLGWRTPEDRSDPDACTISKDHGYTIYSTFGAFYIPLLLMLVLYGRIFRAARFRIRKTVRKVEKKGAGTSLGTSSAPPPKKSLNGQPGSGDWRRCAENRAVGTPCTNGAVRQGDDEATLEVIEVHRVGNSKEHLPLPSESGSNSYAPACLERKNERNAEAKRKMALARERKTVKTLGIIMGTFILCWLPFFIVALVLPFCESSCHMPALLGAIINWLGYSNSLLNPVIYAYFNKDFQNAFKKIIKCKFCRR
In short: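 Rat brain membranes washed in 50 mM Tris-HCl pH 7.4, with a 37 °C 10 min incubation to remove endogenous 5-HT, used at 10 mg wet tissue/mL. Incubated 15 min at 37 °C with 1 nM [3H]-8-OH-DPAT, 3 mM CaCl2 and pargyline. Filtered and counted; 10 µM 5-HT defined nonspecific binding. IC50 from four-parameter logistic fit, converted to Ki by Cheng-Prusoff; mean ± SEM of N experiments.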

[2] = target: Serotonin (5-HT) receptor (Rattus norvegicus) (UniProt P35563+P35365+P32305+P31388+Q9JJ16+P28564+P30994+Q62758+P08909+P14842+P30940+P35364+P19327+P28565); assay: Dose corresponding to half-maximal decrease of 5-HTP formation in the limbic and striatal parts of rat brain; type: functional, tissue-based
[3] = tested on: Rattus norvegicus; assay: In vivo accumulation of DOPA in brain stem of rat brain at a dose of 53 umol/kg.; type: functional
In short: (§1)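 Hydrochlorides given sc in the neck (5 mL/kg) to rats, either untreated or reserpine-pretreated (5 mg/kg sc, 6 h before). Decarboxylase inhibitor NSD 1015 (100 mg/kg ip or 60 mg/kg sc) given 30 min later; rats decapitated after another 30 min. Striatum, limbic system, hemispheres and brain stem dissected on ice and homogenized in 0.1 M perchloric acid with α-methyl-DOPA internal standard. DOPA, DA, 5-HTP and 5-HT measured by ion-pair reversed-phase HPLC with electrochemical detection.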

[4] = tested on: Rattus norvegicus; assay: In vivo accumulation of 5-HT in striatum of rat brain at a dose of 53 umol/kg.; type: functional; in short: as §1
[5] = tested on: Rattus norvegicus; assay: In vivo accumulation of 5-HTP in striatum of rat brain at a dose of 53 umol/kg.; type: functional; in short: as §1
[6] = tested on: Rattus norvegicus; assay: In vivo accumulation of 5-HTP in hemisphere of rat brain at a dose of 53 umol/kg.; type: functional; in short: as §1
[7] = tested on: Rattus norvegicus; assay: In vivo accumulation of 5-HTP in brain stem of rat brain at a dose of 53 umol/kg.; type: functional; in short: as §1
[8] = tested on: Rattus norvegicus; assay: In vivo accumulation of DA in striatum of rat brain at a dose of 53 umol/kg.; type: functional; in short: as §1
[9] = tested on: Rattus norvegicus; assay: In vivo accumulation of 5-HTP in limbic of rat brain at a dose of 53 umol/kg.; type: functional; in short: as §1
[10] = tested on: Rattus norvegicus; assay: In vivo accumulation of 5-HT in limbic of rat brain at a dose of 53 umol/kg.; type: functional; in short: as §1
[11] = tested on: Rattus norvegicus; assay: In vivo accumulation of DOPA in striatum of rat brain at a dose of 53 umol/kg.; type: functional
In short: (§2)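 Rats, reserpine-pretreated (5 mg/kg, i.e. 9 μmol/kg sc, 6 h before) or nonpretreated, given test hydrochloride sc in the neck (injection volume 5 mL/kg). Decarboxylase inhibitor NSD 1015 (100 mg/kg ip or 60 mg/kg sc) given 30 min later; decapitation after another 30 min. Brain dissected on ice into striatum, limbic system, hemispheres, brain stem. Homogenized in 0.1 M perchloric acid with α-methyl-DOPA internal standard; DOPA measured by ion-pair reversed-phase HPLC with electrochemical detection.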

[12] = target: T2, Dopamine receptor (Rattus norvegicus) (UniProt P25115+P19020+P30729+P18901+P61169); assay: In vivo accumulation of DOPA in hemisphere of rat brain at a dose of 53 umol/kg.; type: functional, organism-based; in short: as §2
[13] = tested on: Rattus norvegicus; assay: In vivo accumulation of 5-HT in striatum of rat brain at a dose of 63 umol/kg.; type: functional; in short: as §1
[14] = tested on: Rattus norvegicus; assay: In vivo accumulation of 5-HTP in brain stem of rat brain at a dose of 63 umol/kg.; type: functional; in short: as §1
[15] = tested on: Rattus norvegicus; assay: In vivo accumulation of DOPA in brain stem of rat brain at a dose of 63 umol/kg.; type: functional; in short: as §1
[16] = target: T2, Dopamine receptor (Rattus norvegicus); assay: In vivo accumulation of DOPA in limbic of rat brain at a dose of 63 umol/kg.; type: functional, organism-based; in short: as §2
[17] = tested on: Rattus norvegicus; assay: In vivo accumulation of 5-HTP in hemisphere of rat brain at a dose of 63 umol/kg.; type: functional; in short: as §1
[18] = tested on: Rattus norvegicus; assay: In vivo accumulation of DOPA in hemisphere of rat brain at a dose of 63 umol/kg.; type: functional; in short: as §2
[19] = tested on: Rattus norvegicus; assay: In vivo accumulation of DA in striatum of rat brain at a dose of 63 umol/kg.; type: functional; in short: as §1
[20] = tested on: Rattus norvegicus; assay: In vivo accumulation of DOPA in striatum of rat brain at a dose of 63 umol/kg.; type: functional; in short: as §2
[21] = tested on: Rattus norvegicus; assay: In vivo accumulation of 5-HTP in limbic of rat brain at a dose of 63 umol/kg.; type: functional; in short: as §1
[22] = tested on: Rattus norvegicus; assay: In vivo accumulation of 5-HTP in striatum of rat brain at a dose of 63 umol/kg.; type: functional; in short: as §1
[23] = tested on: Rattus norvegicus; assay: In vivo accumulation of 5-HT in limbic of rat brain at a dose of 63 umol/kg.; type: functional; in short: as §1

Compound: CCCN(CCC)[C@@H]1CCc2cccc(O)c2[C@H]1C (racemic)
- Ki [1]: 1040 nM
- ED50 [2]: > 0.05 mg/kg

Compound: CCCN(CCC)[C@H]1Cc2c(O)cccc2C[C@H]1C [listing 1 of 2 here]
- Ki [1]: 2020 nM

Compound: CCCN1CCC[C@H]2Cc3cccc(O)c3C[C@@H]21 [listing 1 of 2 here]
- Ki [1]: > 10000 nM

Compound: CCCN1CCC[C@@H]2Cc3cccc(O)c3C[C@@H]21 [listing 1 of 3 here]
- Control [3]: 82.3%
- Control [4]: 118.7%
- Control [5]: 76.1%
- Control [6]: 77.9%
- Control [7]: 87.6%
- Control [8]: 105.3%
- Control [9]: 80.6%
- Control [10]: 107.5%
- Control [11]: 68.3%

Compound: CCCN1CCC[C@@H]2Cc3cccc(O)c3C[C@@H]21 [listing 2 of 3 here]
- Ki [1]: > 10000 nM

Compound: CCCN(CCC)C1(C)CCc2cccc(O)c2C1 (racemic)
- Ki [1]: 1130 nM
- ED50 [2]: > 0.05 mg/kg

Compound: CCCN1CCC[C@@H]2Cc3cccc(O)c3C[C@@H]21 [listing 3 of 3 here]
- ED50 [2]: > 0.05 mg/kg
- Control [12]: 63%

Compound: CCCN1CCC[C@@H]2Cc3cccc(O)c3C[C@H]21 [listing 1 of 3 here]
- Ki [1]: 2810 nM

Compound: CCCN(CCC)C1Cc2c(O)cccc2CC1(C)C (racemic)
- Ki [1]: > 10000 nM
- ED50 [2]: > 0.05 mg/kg

Compound: CCCN1CCC[C@@H]2Cc3cccc(O)c3C[C@H]21 [listing 2 of 3 here]
- Control [3]: 125.1%
- Control [4]: 132%
- Control [5]: 85%
- Control [6]: 92.2%
- Control [7]: 91.9%
- Control [8]: 114.5%
- Control [9]: 88%
- Control [10]: 114.3%
- Control [11]: 66.1%

Compound: CCCN(CCC)C1CCc2cccc(O)c2C1C (racemic)
- Ki [1]: 2.84 nM

Compound: CCCN(CCC)[C@H]1Cc2c(O)cccc2C[C@@H]1C [listing 1 of 2 here]
- Ki [1]: 49.6 nM

Compound: CCCN1CCC[C@@H]2Cc3cccc(O)c3C[C@H]21 [listing 3 of 3 here]
- ED50 [2]: > 0.05 mg/kg
- Control [12]: 97.5%

Compound: CCCN1CCC[C@H]2Cc3cccc(O)c3C[C@H]21 [listing 1 of 2 here]
- Control [3]: 126.9%
- Control [4]: 100%
- Control [5]: 81%
- Control [6]: 103.9%
- Control [7]: 110.3%
- Control [8]: 81.3%
- Control [9]: 92.6%
- Control [10]: 102.9%
- Control [11]: 67.2%

Compound: CCCN(CCC)[C@@H]1Cc2c(O)cccc2C[C@H]1C
- Ki [1]: 1390 nM
- ED50 [2]: > 0.043 mg/kg

Compound: Oc1cccc2c1C[C@H]1NCCC[C@H]1C2
- Control [13]: 100.5%
- Control [14]: 106.8%
- Control [15]: 94.9%
- Control [16]: 82.4% and 85.6%
- Control [17]: 101.4%
- Control [18]: 64.2%
- Control [19]: 92.4%
- Control [20]: 84%
- Control [21]: 92%
- Control [22]: 108.8%
- Control [23]: 89.4%

Compound: CCCN(CCC)[C@@H]1Cc2c(O)cccc2C[C@@H]1C
- Ki [1]: 394 nM
- ED50 [2]: 0.02 mg/kg

Compound: CCCN(CCC)[C@H]1Cc2c(O)cccc2C[C@@H]1C [listing 2 of 2 here]
- ED50 [2]: 0.005 mg/kg

Compound: CCCN(CCC)[C@H]1CCc2cccc(O)c2[C@H]1C
- Ki [1]: 2920 nM
- ED50 [2]: > 0.05 mg/kg

Compound: CCCN(CCC)[C@H]1Cc2c(O)cccc2C[C@H]1C (racemic)
- Ki [1]: 656 nM

Compound: CCCN(CCC)[C@H]1Cc2c(O)cccc2C[C@H]1C [listing 2 of 2 here]
- ED50 [2]: > 0.05 mg/kg

Compound: CCCN1CCC[C@@H]2c3c(O)cccc3CC[C@H]21 [listing 1 of 2 here]
- Ki [1]: 32.3 nM

Compound: CCCN(CCC)[C@@H]1C[C@@H]1c1cccc(O)c1
- ED50 [2]: > 0.05 mg/kg

Compound: CCCN1CCC[C@H]2Cc3cccc(O)c3C[C@@H]21 [listing 2 of 2 here]
- Control [3]: 117.7%
- Control [4]: 116.9%
- Control [5]: 124.8%
- Control [6]: 113%
- Control [7]: 112.4%
- Control [8]: 95.4%
- Control [9]: 102.3%
- Control [10]: 95.1%
- Control [11]: 91.4%

Compound: CCCN(CCC)[C@H]1Cc2c(O)cccc2C[C@@H]1C (racemic)
- Ki [1]: 104 nM

Compound: CCCN1CCC[C@H]2Cc3cccc(O)c3C[C@H]21 [listing 2 of 2 here]
- Ki [1]: 151 nM

Compound: CCCN(CCC)[C@@H]1C[C@@H]1c1ccccc1O
- ED50 [2]: 0.04 mg/kg

Compound: CCCN1CCC[C@H]2c3c(O)cccc3CC[C@@H]21 [listing 1 of 2 here]
- Ki [1]: 3.87 nM

Compound: Oc1cccc2c1C[C@H]1NCCC[C@@H]1C2
- Control [13]: 100.5%
- Control [14]: 101.7%
- Control [15]: 91.4%
- Control [16]: 84.4% and 89.8%
- Control [17]: 81.9%
- Control [18]: 79%
- Control [19]: 92.4%
- Control [20]: 84.2%
- Control [21]: 82.3%
- Control [22]: 96.5%
- Control [23]: 89.4%

Compound: CCCN(CCC)[C@@H]1CCc2cccc(O)c2[C@@H]1C
- Ki [1]: 2.08 nM

Compound: Oc1cccc2c1C[C@@H]1NCCC[C@H]1C2
- Control [13]: 116%
- Control [14]: 115.8%
- Control [15]: 90.3%
- Control [16]: 85.7% and 95.5%
- Control [17]: 107.8%
- Control [18]: 85.2%
- Control [19]: 97.4%
- Control [20]: 85.3%
- Control [21]: 104.6%
- Control [22]: 116.8%
- Control [23]: 109.6%

Compound: CCCN1CCC[C@H]2c3c(O)cccc3CC[C@@H]21 [listing 2 of 2 here]
- ED50 [2]: 0.0005 mg/kg
- Control [12]: 140%

Compound: Oc1cccc2c1C[C@@H]1NCCC[C@@H]1C2
- Control [13]: 105%
- Control [14]: 101.7%
- Control [15]: 97.7%
- Control [16]: 75.3% and 73.5%
- Control [17]: 59.7%
- Control [18]: 70.4%
- Control [19]: 92.6%
- Control [20]: 88%
- Control [21]: 88.6%
- Control [22]: 102.7%
- Control [23]: 92.5%

Compound: CCCN1CCC[C@@H]2c3c(O)cccc3CC[C@H]21 [listing 2 of 2 here]
- ED50 [2]: 0.0005 mg/kg
- Control [12]: 117%
